Consider 27 compounds from ChEMBL document CHEMBL5113556, “Benzo[d]isoxazole Derivatives as Hypoxia-Inducible Factor (HIF)-1α Inhibitors” (ACS Med Chem Lett, 2022).

Data set [1] in a line: Downregulation of VEGF protein expression in HEK293T cells at 50 uM measured after 24 hrs under […] condition by Western blot analysis relative to control. The format is functional, Homo sapiens, HEK-293T. In general terms: A western blot detects proteins with antibodies after separation by electrophoresis.
The test system of data set [2] is HEK-293T. Kind of data set: Downregulation of PDK1 mRNA expression in HEK293T cells measured after 24 hrs under hypoxia condition by RT-PCR analysis. Particulars: Homo sapiens, dose 0.01-50 µM, DDE = dose-dependent effect.
Data set [3] concerns HEK-293T. Description: Cytotoxicity against HEK293T cells at 50 uM. The class given is toxicity, cell-based. Particulars: human. An outline of the steps:
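Cytotoxicity was read from the Renilla signal of the dual-luciferase reporter run in HEK293T cells (24 h transfection, then 24 h compound exposure) at concentrations up to 50 μM.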

Data set [4] has as its target Hypoxia-inducible factor 1-alpha (Homo sapiens, UniProt Q16665). Kind of data set: Inhibition of HIF-1alpha (unknown origin) transcriptional activity expressed in HEK293T cells co-transfected with renilla and HRE-firelfly luciferase incubated for 24 hrs by dual luciferase reporter gene assay. The format is cell-based. The procedure, abridged: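 HEK293T cells were transfected for 24 h with HIF-1α (P2A), Renilla and HRE-firefly luciferase constructs, then exposed to test compounds for a further 24 h. The firefly signal (luciferin substrate) gave HIF-1 inhibition, normalized to the Renilla signal (coelenterazine substrate). Transcriptional activity was calculated by a formula given in the Supporting Information.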
(A reporter such as luciferase makes a cellular process visible.)

Data set [5] has as its system HEK-293T. Description: Downregulation of VEGF mRNA expression in HEK293T cells measured after 24 hrs under hypoxia condition by RT-PCR analysis. Particulars: Homo sapiens, dose 0.01-50 µM, DDE = dose-dependent effect.

pIC50: −log10 of the molar value.

Sequence of Hypoxia-inducible factor 1-alpha (Q16665 whole entry): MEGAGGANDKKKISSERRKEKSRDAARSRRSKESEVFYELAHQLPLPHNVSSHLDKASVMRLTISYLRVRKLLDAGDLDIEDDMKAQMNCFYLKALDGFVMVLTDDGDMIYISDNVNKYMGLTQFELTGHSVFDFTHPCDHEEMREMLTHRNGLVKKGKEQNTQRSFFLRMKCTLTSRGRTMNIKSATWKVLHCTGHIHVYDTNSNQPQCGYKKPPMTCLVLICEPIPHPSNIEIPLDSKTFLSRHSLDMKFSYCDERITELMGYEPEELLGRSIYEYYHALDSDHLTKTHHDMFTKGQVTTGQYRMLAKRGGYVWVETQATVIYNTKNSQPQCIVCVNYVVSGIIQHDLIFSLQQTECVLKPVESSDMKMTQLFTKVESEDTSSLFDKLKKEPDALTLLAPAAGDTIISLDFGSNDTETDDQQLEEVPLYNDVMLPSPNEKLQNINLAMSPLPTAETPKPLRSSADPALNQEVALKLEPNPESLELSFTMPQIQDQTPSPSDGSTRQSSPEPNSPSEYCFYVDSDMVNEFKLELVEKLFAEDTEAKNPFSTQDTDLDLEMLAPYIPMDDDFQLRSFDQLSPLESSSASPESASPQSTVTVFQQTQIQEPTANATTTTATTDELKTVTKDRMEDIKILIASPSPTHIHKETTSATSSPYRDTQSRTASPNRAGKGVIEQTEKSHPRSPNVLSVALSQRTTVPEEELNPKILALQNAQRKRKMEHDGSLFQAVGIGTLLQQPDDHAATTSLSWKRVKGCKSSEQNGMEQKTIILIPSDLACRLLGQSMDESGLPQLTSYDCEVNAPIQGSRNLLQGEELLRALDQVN

On to `CC(=O)c1ccc(NC(=O)c2noc3ccccc23)cc1`, for which the Activity is 20% in data set [1], “Dde” in data set [2], “Non-Toxic” in data set [3] and “Dde” in data set [5]. For the same compound, in data set [4], the pIC50 was 7.62.
Turning to `O=C(Nc1ccccc1Cl)c1noc2ccccc12`, the Activity entry in data set [3] is recorded as “Non-Toxic”. In data set [4], the pIC50 was 5.64.
Taken in the same sequence, the figures for `COC(=O)c1cccc(NC(=O)c2noc3ccccc23)c1` were “Non-Toxic” and 6.70.
In the same order, the values of `O=C(Nc1ccncc1)c1noc2ccccc12` are “Non-Toxic” and 5.00.
Taken in the same sequence, the figures for `O=C(Nc1ccc2scnc2c1)c1noc2ccccc12` were “Non-Toxic” and 7.38.
For the compound `O=C(Nc1ccc2ccccc2c1)c1noc2ccccc12`, the Activity entry in data set [3] was “Non-Toxic”. Further, in data set [4], the pIC50 is 7.12.
As to `CN(C)c1ccccc1NC(=O)c1noc2ccccc12`, in data set [3], the Activity entry was “Non-Toxic”.
For `COC(=O)c1ccc(O)c(NC(=O)COc2ccc(C34CC5CC(CC(C5)C3)C4)cc2)c1`, the Activity result in data set [3] is recorded as “Non-Toxic”. Further, in data set [4], the pIC50 is 5.59.
Taken in the same sequence, the figures for `O=C1CCCc2cc(NC(=O)c3noc4ccccc34)ccc21` were “Non-Toxic” and 6.19.
Taken in the same sequence, the figures for `O=C(NC1CCCCC1)c1noc2ccccc12` were “Non-Toxic” and 5.27.
As to `O=C(Nc1ccccc1)c1ccon1`, the Activity entry in data set [3] is reported as “Non-Toxic”.
On to `CC(=O)c1cccc(NC(=O)c2noc3ccccc23)c1`, for which the Activity entry in data set [3] is recorded as “Non-Toxic”. In addition, the pIC50 in data set [4] was 6.19.
In the same order, the values of `CN(C)c1cccc(NC(=O)c2noc3ccccc23)c1` are “Non-Toxic” and 5.13.
`O=C(Nc1noc2ccccc12)c1ccccc1`: the Activity entry in data set [3] is given as “Non-Toxic”.
Consider `O=C(Nc1ccc(Cl)cc1)c1noc2ccccc12`, for which, in data set [3], the Activity result was “Non-Toxic”. The compound further gave a pIC50 in data set [4] of 7.39.
In the case of `O=C(Nc1ccccc1)c1noc2ccccc12`, in data set [3], the Activity result is recorded as “Non-Toxic”. In data set [4], this compound had a pIC50 of 6.51.
In the same order, the values of `O=C(Nc1ccccn1)c1noc2ccccc12` are “Non-Toxic” and 6.03.
Taken in the same sequence, the figures for `O=C(Nc1cccc(Cl)c1)c1noc2ccccc12` were “Non-Toxic” and 6.60.
For the compound `O=C(c1noc2ccccc12)N1CCCCC1`, the Activity entry in data set [3] is “Non-Toxic”.
As for `COc1cccc(NC(=O)c2noc3ccccc23)c1`, the Activity entry in data set [3] is on record as “Non-Toxic”. Also, in data set [4], the pIC50 was 6.77.
As for `CN(C)c1ccc(NC(=O)c2noc3ccccc23)cc1`, the Activity entry is “Dde” in data set [2], “Non-Toxic” in data set [3] and “Dde” in data set [5]. This compound showed a pIC50 in data set [4] of 7.62.
For `O=C(NCc1ccccc1)c1noc2ccccc12`, in data set [3], the Activity entry is “Non-Toxic”.
Regarding `O=C(Nc1cccc(-c2ccccc2)c1)c1noc2ccccc12`, in data set [3], the Activity result is “Non-Toxic”. The compound also showed a pIC50 in data set [4] of 5.77.
In the same order, the values of `CCn1c2ccccc2c2cc(NC(=O)c3noc4ccccc34)ccc21` are “Non-Toxic” and 6.09.
In the same order, the values of `COc1ccccc1NC(=O)c1noc2ccccc12` are “Non-Toxic” and 5.26.
In the same order, the values of `COc1ccc(NC(=O)c2noc3ccccc23)cc1` are “Non-Toxic” and 7.40.
`O=C(Nc1cccc([N+](=O)[O-])c1)c1noc2ccccc12`: the Activity result in data set [3] is “Non-Toxic”. In data set [4], this compound showed a negative logarithm of the IC50 (pIC50) of 6.32.

A word on the pIC50: it is −log10 of the IC50, conventionally taken in molar units.
